The entries come from a sample that favours hits as a whole.
KCC2 mod = KCC2 (human) Cl- transport modulation | Q9H2X9 | KCC2 cells, thallium flux FluoZin-2 fluorescence | B-score of Tl+ flux slope (higher = more flux/activation; lower = inhibition) at 10 µM | 190,000 compounds, 2.2% hits | AID 1456;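 active means thallium flux slope and its plate-corrected score both differing from the plate sample mean at a set confidence after two filtering rounds, in either direction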;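 further: slope of fluorescence scaled to starting intensity during 10 to 20 s after thallium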
V-ATPase pH = yeast V-ATPase proton transport regulation by pHLuorin. 350,000 compounds, 0.37% hits. S. cerevisiae, pHLuorin cytosolic pH fluorescence. response, % at 10 µM. AID 504577; in the data active means response mostly above about 7.3%, no sharp cut-off; inactive means mostly below about 5.4%; further: actives read high
Dynein cargo inh = blocks dynein driven cargo transport along microtubules; 3617.4 mouse cells, GR-EGFP nuclear translocation imaging; test concentration mostly 20 µM; stimulated with dexamethasone, 1 µM; hits give low values; z-score, hits read low; 220,000 compounds, 0.47% hits; AID 1381;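 active means plate z-score of nuclear minus cytoplasmic receptor signal below a set negative limit, without overly bright fluorescence or cell loss, cut at about -3.5 in these data, passing the limit was not always enough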;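 further: z-score of nuclear minus cytoplasmic ring GR-EGFP intensity difference per well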
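Buffer or medium: tet-free, stripped-serum medium; reagent: dexamethasone at 1.0 µM final, 30 min; incubation: 48 h induction, 1 h compound, 30 min dex at 37 °C; measured by: formaldehyde fixation, Hoechst nuclear stain, 10x automated fluorescence imaging; read-out: nuclear-to-cytoplasmic GR-EGFP distribution per well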
pCIP destab = lowers stability of the mouse p/CIP coactivator protein; Q05BA5; F442A p/CIP-EGFP cells, EGFP fluorescence, 16 h; decrease of EGFP signal, % at 10 µM; 290,000 compounds, 0.01% hits;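 active means EGFP signal decrease of at least 30% at 10 µM or well 3 SD below plate mean, unless failing retest; inactive means the rest, including hits failing retest or dose response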
ABCB6 inh MLPCN = human ABCB6 transporter inhibition | 360,000 compounds, 0.19% hits | fluorescence ratio to DMSO, % at 10 µM | AID 602162 | K562-ABCB6 porphyrin accumulation, flow cytometry, 1 h; hits give low values | Q9NP58;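 active means fluorescence ratio to DMSO below 75%, the collection mean minus 3 SD; inconclusive means too few cells collected in the well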;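 further: signal is porphyrin accumulated inside mitochondria; 100% equals median channel fluorescence of DMSO control wells; lower ratio means ABCB6 inhibition with less porphyrin fluorescence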
KCC2 secondary = KCC2 (human) modulation, secondary assay; normalised thallium flux (F/F0 slope) at 10 µM; shares compounds with KCC2 mod; 3,700 compounds, 15% hits; HEK293-KCC2, thallium flux, FluoZin2 fluorescence; hits give high values;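 active means thallium flux slope above the same plate's solvent-only control mean plus 3 SD; inconclusive means the two replicate wells disagree; inactive means no significant difference from solvent-only control wells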
KCC2 bumet counter = thallium flux persisting under bumetanide in KCC2 cells, counter-screen secondary assay. AID 1714. normalized thallium flux at 10 µM. 3,700 compounds, 49% hits. HEK293-KCC2 + bumetanide/ouabain, thallium flux FluoZin2; hits give high values. shares compounds with KCC2 mod;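 active means thallium entry rate above the same plate's blocked-transporter control wells by more than 3 SD; inconclusive means the two repeat wells disagree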;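 further: raw slope of fluorescence over initial fluorescence between 10 and 20 s after thallium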
KCC2 secondary2 = confirmation of human KCC2 transport modulators. shares compounds with KCC2 mod. normalized thallium flux at 10 µM. AID 1715. HEK293-KCC2, thallium flux FluoZin2 fluorescence; actives lie on both sides; F/F0 rise rate, 10–20 s post-thallium. 3,700 compounds, 23% hits;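 active means thallium flux slope more than 3 SD above or below the plate's solvent-only control mean, mostly below; inconclusive means the two repeat wells disagreed; inactive means no significant shift from solvent-only controls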;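 further: raw slope with 0.1% DMSO as baseline and bumetanide as block control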
HEK293 Tl flux = parental HEK flux effect, counter-screen | shares compounds with KCC2 mod | HEK293 parental cells, thallium flux FluoZin2, ouabain; baseline-ratio fluorescence slope, 10–20 s after thallium | thallium flux rate (normalised fluorescence) at 10 µM | 3,700 compounds, 46% hits;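 active means thallium flux rate significantly above the same plate's solvent-only control wells, beyond their mean plus 3 SD; inconclusive means the two replicate wells gave conflicting results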
KCC2 retest ouab = modulates human KCC2 on retest with ouabain; HEK293-KCC2, thallium flux FluoZin2 fluorescence; bidirectional: low = inhibitor, high = activator; raw Tl+ flux slope (below DMSO = inhibition, above = activation) at 10 µM; 3,700 compounds, 48% hits; shares compounds with KCC2 mod;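 active means thallium flux slope beyond 3 SD from same-plate DMSO control mean in most replicates, usually higher, sometimes lower; inconclusive means repeat tests gave conflicting results; inactive means no significant difference from controls in most replicates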;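 further: slope of initial-normalized fluorescence between seconds 10 and 20 after thallium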
HEK293 Tl flux2 = acts in parental HEK cells, second KCC2 counter-screen; 3,700 compounds, 33% hits; thallium flux slope at 10 µM; shares compounds with KCC2 mod; HEK293 parental, thallium flux FluoZin-2 fluorescence slope; AID 1718;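 active means thallium flux slope above the same plate's solvent-control mean plus 3 SD in both duplicate wells; inconclusive means duplicate wells that disagreed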;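 further: run without ouabain in cells lacking the KCC2 cotransporter; slope of fluorescence scaled to its starting value between 10 and 20 s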
* marks the source's active call; other numbers are inactive results; ? = inconclusive; . = no result shown.

SMILES	KCC2 mod	V-ATPase pH	Dynein cargo inh	pCIP destab	ABCB6 inh MLPCN	KCC2 secondary	KCC2 bumet counter	KCC2 secondary2	HEK293 Tl flux	KCC2 retest ouab	HEK293 Tl flux2
COc1ccc(NC(=O)c2ccc(COc3ccccc3)o2)cc1	-4.4*	-4	0.21	-9	101	0.0073	0.0048	0.029	0.0064	?	0.0098
N#Cc1ccc(-c2nc3ccc(Br)cc3c(=O)n2O)cc1	.	0	.	4	96	.	.	.	.	.	.
O=C1/C(=C/C=C/c2ccco2)SC(=S)N1NS(=O)(=O)c1ccccc1	6.8*	-1	0.95	-8	100	0.0067	0.014*	0.032	0.017*	?	0.018*
COC(=O)CSc1ccnc2cc(Cl)ccc12	-3.2*	-9	-0.086	-5	97	0.0096	?	0.034	0.0034	0.018	0.012
Cc1ccc(C(=O)Nc2nnc([C@H]3C[C@H](O)[C@@H](CO)O3)s2)cc1	.	.	.	.	97	.	.	.	.	.	.
Cc1cccc(OCC(=O)N(C)CC(=O)Nc2cccc(F)c2)c1C	.	-1	.	.	99	.	.	.	.	.	.
O=C(Nc1cccc2cccnc12)c1ccc(Br)cc1Br	.	-1	.	6	102	.	.	.	.	.	.
COc1cccc(OC)c1C(=O)Nc1ccc2c(c1)Cc1ccccc1-2	-0.11	-4	-0.056	9	91	.	.	.	.	.	.
Nc1ccc2oc(-c3cccs3)nc2c1	-3.9*	-4	-0.74	-1	101	0.007	0.0052	0.031	0.0084	0.019	0.011
CCOc1ccccc1N1CCN(C(=O)/C=C/c2cccc([N+](=O)[O-])c2)CC1	-3.8*	-3	-0.033	-4	94	0.0054	0.0048	0.027*	0.0057*	0.017*	?
O=C(Cn1cnc2c(nnn2Cc2ccccc2F)c1=O)NCc1ccco1	.	2	0.4	0	96	0.0093	0.0066	?	0.0081	0.018*	0.011
O=C(NC(=S)Nc1ccccc1Cl)c1cncc(C#Cc2ccccc2)c1	12*	-2	0.28	-6	96	0.01	0.015*	0.036	0.011*	0.03	?
O=[N+]([O-])c1ccc(-c2n(-c3ccccn3)c3ccccc3[n+]2-c2ccccn2)cc1	-0.84	2	1.8	11	98	.	.	.	.	.	.
N#Cc1nc(Cc2ccccc2)oc1NCc1ccccc1Cl	-2.9*	4	-0.63	-24	108	0.0075	0.0058	0.03	0.0057*	0.016*	0.0099
O=S(=O)(NCc1ccccc1)c1cccc(S(=O)(=O)N2CCOCC2)c1	.	0	-0.29	-1	89	.	.	.	.	.	.
Cc1[nH]n(-c2ccccc2)c(=O)c1/C=N/N1C(=O)c2ccc3c4c(ccc(c24)C1=O)CC3	11*	3	0.084	6	104	?	0.021*	0.032	0.012*	?	0.011
CCCCNC(=O)C1(C)CCC(=O)N1C1CC1 (stereo not given)	.	.	.	.	94	.	.	.	.	.	.
Cc1ccc(NC(=S)N/N=C/c2ccc([N+](=O)[O-])s2)cc1	15*	1	-0.66	-14	127	0.014*	0.047*	0.035	?	0.041*	0.02*

Compound activity (PubChem BioAssay)
